This excerpt belongs to a sample that is enriched for hits.
L major viab: Leishmania major promastigote growth inhibition, primary screen | Leishmania major promastigotes, resazurin fluorescence viability | inhibition, % at 10 µM | hit rate 9% among 200,000 | AID 1063, 2008; in the data active = inhibition above about 50%;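 note: promastigotes grown with compound for 44 hours at 28 °C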
S1P3 antag: S1P3 receptor antagonists, primary screen, cell-based; Sphingosine 1-phosphate receptor 3 (Homo sapiens), Q99500; CHO S1P3 NFAT-BLA reporter, FRET fluorescence, antagonist mode; inhibition, % at 4.98 µM; hit rate 0.27% among 170,000; AID 485, 2006;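 active = inhibition above the plate cutoff, the mean inhibition of test wells on that plate plus 3 SD, cut at about 28% in these data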;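 note: cells challenged with S1P at its EC80 of 0.8 µM; blue over green emission ratio from cleaved BLA substrate after 4 h stimulation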
Target sequence (Q99500 whole entry, looked up): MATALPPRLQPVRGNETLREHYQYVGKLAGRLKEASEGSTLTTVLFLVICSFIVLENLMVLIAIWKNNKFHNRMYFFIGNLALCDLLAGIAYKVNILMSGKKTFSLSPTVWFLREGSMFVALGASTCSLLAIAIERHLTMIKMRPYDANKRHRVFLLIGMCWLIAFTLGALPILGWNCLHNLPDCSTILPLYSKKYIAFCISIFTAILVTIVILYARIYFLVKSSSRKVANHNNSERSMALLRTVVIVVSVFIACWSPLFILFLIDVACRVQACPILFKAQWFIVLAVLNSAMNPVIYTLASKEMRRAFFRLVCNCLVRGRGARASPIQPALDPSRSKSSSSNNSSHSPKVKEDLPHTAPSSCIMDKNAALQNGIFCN
Mdm2 ligase inh: MDM2-luciferase reporter signal enhancers, primary screen, MDM2 E3 ligase inhibitor project, cell-based, luminescence, 1536-well | E3 ubiquitin-protein ligase Mdm2 (Homo sapiens), Q00987 | signal enhancement, % at 5 µM | hit rate 0.11% among 210,000 | cell-based MDM2 ubiquitination luciferase reporter, 2 h; 0 = plate control, 100 = twice control, blank-subtracted;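 active = signal enhancement of 30% or more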;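 note: luminescence tracks abundance of the self-degrading MDM2-luciferase fusion protein; higher signal means inhibition of MDM2 E3 ligase activity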
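Material: Stable MDM2–luciferase fusion reporter cells | Amount: 2000 cells seeded into each well | Dosing: One concentration, 5 µM, with 0.2% DMSO | Incubation: 4 h cell settling then 2 h compound exposure, 37 °C | Measured by: Luciferase luminescence | Read-out basis: % enhancement relative to plate controls after blank subtraction | Benchmarks: Control and blank well means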
S1P4 agonist: S1P4 receptor agonists, primary screen, cell-based | Sphingosine 1-phosphate receptor 4 (Homo sapiens), O95977 | S1P4-expressing cell line, agonist reporter assay | activation, % at 4.98 µM | hit rate 0.35% among 220,000; in the data active = activation above about 11%
S1P4 antag: S1P4 receptor antagonists, primary screen, cell-based | hit rate 0.26% among 220,000 | S1P4-expressing cells, antagonist mode, reporter read-out | inhibition, % at 4.98 µM | Sphingosine 1-phosphate receptor 4 (Homo sapiens), O95977; in the data active = inhibition above about 29%
Large screens that a line does not name were inactive.

CCOC(=O)CSc1cccc2cccnc12	L major viab 91
CCOC(=O)c1sc(Nc2nc3c(OC)cccc3s2)nc1C	L major viab 73
O=C(CN1CCN(c2ccccn2)CC1)Nc1ccc(Oc2ccccc2)cc1	L major viab 90
CC(C)Cn1[nH]c2c3c(ccc2c1=O)C(=O)c1ccccc1C3=O	L major viab 90.1 (no result: S1P3 antag)
CN(C)c1ccc(C(=O)/C=C/c2ccc(Br)cc2)cc1	L major viab 90
COc1cc(/C=C(\NC(C)=O)C(=O)Nc2ccc(NC(C)=O)cc2)ccc1OC(C)=O	L major viab 57
CC(C)Cc1nnc(NC(=O)CSc2nc(-c3ccccc3)cc(=O)[nH]2)s1	none
Oc1cccc(C=NCc2ccccc2)c1O	none
S=C(Nc1ccccc1Cl)N(Cc1ccccc1)Cc1ccccn1	none
O=C(c1ccc(F)cc1)N1CCN(c2ccc([N+](=O)[O-])cc2-n2cccc2)CC1	none (no result: L major viab)
Cn1c(-c2ccc(Cl)cc2)cnc1NCc1cc2c(cc1[N+](=O)[O-])OCO2	L major viab 98
COc1ccc(-c2cc3nc(C)c(CCC(=O)NCc4ccc(F)cc4)c(C)n3n2)c(OC)c1	L major viab 93
COc1ccccc1NS(=O)(=O)c1cc(N/C(=N\S(=O)(=O)c2ccccc2)c2ccc(F)cc2)ccc1Cl	L major viab 98.9
Cc1ccc(NCc2nnc(SCC(=O)Nc3cccc(O)c3)n2CC2CCCO2)c(C)c1 (stereo unspecified)	none
CCN(N=O)[C@@H](Cc1ccccc1)CN(N=O)[C@@H](Cc1ccccc1)CN(C)N=O	none (no result: Mdm2 ligase inh)
CC(=O)c1cc(CN2CCN(C3CCCCC3)C(CCO)C2)cs1 (stereo unspecified)	none
CN(C(=O)COC(=O)c1nc(-c2ccccc2)n(-c2ccccc2)n1)C1CCS(=O)(=O)C1 (stereo unspecified)	none
O=C1CC(N2CCN(Cc3ccccc3)CC2)C(=O)N1CCc1ccccc1 (stereo unspecified)	L major viab 88
CC/C(=C\c1oc2cc3ccccc3cc2[n+]1CC)Nc1ccccc1	L major viab 100
O=C(N/N=C/c1ccc([N+](=O)[O-])o1)C1CC1	L major viab 100
Cc1cc(C)cc(N(CC(=O)Nc2ccccc2)C2=NC3CS(=O)(=O)CC3S2)c1 (stereo unspecified)	L major viab 64
OC(COc1ccccc1)CN1CCCCCC1 (stereo unspecified)	none
O=[N+]([O-])c1cccc(-c2cc3cccc[n+]3cc2-c2cccc([N+](=O)[O-])c2)c1	none
CCCCCNC1=CC(=O)CC(c2ccccc2)C1 (stereo unspecified)	none (no result: S1P3 antag)
CC1CCC2(CC1)NC(=S)N(c1ccccc1)N2 (stereo unspecified)	L major viab 79 (no result: S1P3 antag)
CCC1(C)Cc2c(sc3c2c(=O)n(C)c2nnc(SCC(=O)c4ccc(Cl)cc4)n32)CO1 (stereo unspecified)	none (no result: S1P3 antag, Mdm2 ligase inh)
O=C(c1cc(-c2ccncc2)nc2ccccc12)N1CCN(S(=O)(=O)/C=C/c2ccccc2)CC1	L major viab 97 (no result: S1P3 antag)
CC(C)(C)c1ccc(C2(C)NC(=O)N(CC(=O)Nc3ccc4c(c3)OCO4)C2=O)cc1 (stereo unspecified)	L major viab 77 (no result: S1P3 antag)
Cc1cccc(NC(=O)NNC(=O)c2sccc2-n2cccc2)c1	none
O=C1c2cccc3cc([N+](=O)[O-])cc(c23)C(=O)N1c1ccccc1O	L major viab 98
CCCCCC(=O)N1CCCC(c2nc(-c3ccc(OC)cc3)no2)C1 (stereo unspecified)	none (no result: S1P3 antag)
COc1ccc2c(c1OC)C(=O)N1N=C(c3ccc(O)cc3)CC21 (stereo unspecified)	none (no result: S1P3 antag)
Cc1[nH]c2ccccc2c1C(O)CN1CCN(c2cccc(C(F)(F)F)c2)CC1 (stereo unspecified)	L major viab 60
CCn1c(=O)c(C(=O)NNS(=O)(=O)c2ccc(Br)cc2)c(O)c2ccccc21	none
O=C(Nc1ccc(N2CCOCC2)cc1)Nc1ccc(Cl)c(Cl)c1	none (no result: S1P3 antag)
CC(C)c1ccc(OCC(=O)N(Cc2ccccc2)c2ccccn2)cc1	none
COc1cc([N+](=O)[O-])cc(/C=N/NC(=O)c2cccnc2)c1O	none (no result: L major viab)
Cn1c(C(=O)NCCCN2CCOCC2)cc2c(=O)n(C)c3ccccc3c21	none
O=C(Nc1cccc(F)c1)NC1CCCCC1	none
CN(C)S(=O)(=O)c1cccc(NC(=O)NCCCl)c1	none (no result: L major viab)
Cc1cc(SCC(=O)c2cc(C)n(C)c2C)nc2ccccc12	none
O=C1c2ccccc2C(Nc2ccc(F)cc2F)N1CCN1CCOCC1 (stereo unspecified)	none
O=C(c1nc2ccccn2c1CN1CCC(Cc2ccccc2)CC1)N1CCCC1	L major viab 69
CC(C)OC(=O)/C(=C/c1ccc2c(c1)c1ccccc1n2C)NC(=O)c1ccccc1	none
Nc1c(N2CCCC2)cc(Cl)c2nonc12	L major viab 86.4
COCCCNC(=O)/C=C/c1ccc(Cl)cc1Cl	none (no result: S1P3 antag)
CN(C)S(=O)(=O)N1CCc2ccccc21	none
Cc1ccc(C(CC(N)=O)c2ccco2)cc1 (stereo unspecified)	none (no result: S1P3 antag)
CC(NC(=O)Cn1cccc1C(=O)c1ccccc1)c1ccc2c(c1)OCCO2 (stereo unspecified)	L major viab 88.5
CCOc1ccc(S(=O)(=O)NCCCN2CCOCC2)cc1	L major viab 92 (no result: S1P3 antag)
COc1ccc(OC)c(-n2c(SCC(=O)Nc3cc(C)on3)nnc2-c2c[nH]c3ccccc23)c1	L major viab 100
CN1CCCCc2c1nc1ccccc1c2N (tested in a mixture with another compound)	L major viab 92
CC(=O)C1=C(C)N2CCN=C2S1	none (no result: L major viab)
COC(=O)c1c(NC(=O)CCNCc2ccco2)sc2c1CCC2	none (no result: L major viab)
Cc1ccsc1C1C(C#N)=C(N)N(N(C)C)C2=C1C(=O)CC(C)(C)C2 (stereo unspecified)	none
O=C(NCCc1c[nH]c2ccccc12)C(=O)NCC1OCCN1S(=O)(=O)c1ccc(Cl)cc1 (stereo unspecified)	L major viab 54 (no result: Mdm2 ligase inh)
COc1ccc(Cl)cc1NC(=S)NCCN1CCOCC1	none
COc1ccccc1NC(=O)c1ccc(NC(=O)CSc2n[nH]c(N)n2)cc1	L major viab 65
CC(C)Cc1nc2oc3c(N4CCN(CCO)CC4)ncnc3c2c2c1CCCC2	L major viab 52
CN([C@@H](Cc1ccc(OS(=O)(=O)c2cccc3cnccc23)cc1)C(=O)N1CCN(c2ccccc2)CC1)S(=O)(=O)c1cccc2cnccc12	L major viab 98 (no result: Mdm2 ligase inh)

Compound activity from PubChem BioAssay.
